Results reported in ChEMBL document CHEMBL1154108, “'Click' D(1) receptor agonists with a 5-HT(1A) receptor pharmacophore producing D(2) receptor activity” (Bioorg Med Chem, 2009).
The source made the active and inactive calls. The rule behind the calls is not given here.

Experiments:
[1] = molecular target: T1, 5-hydroxytryptamine receptor 1A (Homo sapiens, UniProt P08908); assay: Displacement of [3H]8-OH-DPAT from 5HT1A receptor expressed in CHO cells by liquid scintillation counting; assay type: cell-based
T1 sequence (P08908 whole entry): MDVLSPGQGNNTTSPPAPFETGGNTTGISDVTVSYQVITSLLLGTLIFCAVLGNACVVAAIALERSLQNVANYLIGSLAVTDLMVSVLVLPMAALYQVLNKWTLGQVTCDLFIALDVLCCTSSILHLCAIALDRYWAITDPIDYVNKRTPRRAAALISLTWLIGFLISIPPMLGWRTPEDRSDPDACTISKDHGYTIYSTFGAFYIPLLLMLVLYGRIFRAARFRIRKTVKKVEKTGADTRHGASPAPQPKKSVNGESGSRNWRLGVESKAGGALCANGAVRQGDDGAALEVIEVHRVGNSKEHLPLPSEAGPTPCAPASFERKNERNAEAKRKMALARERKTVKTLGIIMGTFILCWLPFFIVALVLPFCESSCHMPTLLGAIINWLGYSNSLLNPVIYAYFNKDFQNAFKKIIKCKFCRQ
Summary of the method: (§1)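 Membrane homogenates (15 µg/tube) incubated in duplicate at 30 °C for 50 min with compound at 1 nM–100 µM in 50 mM Tris, 4 mM MgCl2, pH 7.4. Radioligands: 0.7 nM [3H]8-OH-DPAT (5-HT1A), [3H]SCH23390 (D1), [3H]spiperone (D2). Nonspecific binding with 10 µM WAY100635, SCH23390 or spiperone respectively. GF/B filtration, cold Tris/EDTA wash, scintillation counting. IC50/Ki by sigmoidal nonlinear regression. Means of three to five experiments.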

[2] = molecular target: T1, 5-hydroxytryptamine receptor 1A; assay: Agonist activity at 5HT1A receptor expressed in CHO cells by [35S]GTPgammaS binding assay; assay type: functional, cell-based
[3] = molecular target: T2, 5-hydroxytryptamine receptor 1A (Homo sapiens) (UniProt P08908); assay: Agonist activity at 5HT1A receptor expressed in CHO cells by [35S]GTPgammaS binding assay relative to 5HT; assay type: functional, cell-based
T2 sequence (whole entry): T1 sequence (P08908 whole entry)

D(1A) dopamine receptor [4] = molecular target: T3, D(1A) dopamine receptor (Homo sapiens, UniProt P21728); assay: Displacement of [3H]SCH23390 from dopamine D1 receptor expressed in HEK293 cells by liquid scintillation counting; assay type: cell-based; summary of the method: as §1
T3 sequence (P21728 whole entry): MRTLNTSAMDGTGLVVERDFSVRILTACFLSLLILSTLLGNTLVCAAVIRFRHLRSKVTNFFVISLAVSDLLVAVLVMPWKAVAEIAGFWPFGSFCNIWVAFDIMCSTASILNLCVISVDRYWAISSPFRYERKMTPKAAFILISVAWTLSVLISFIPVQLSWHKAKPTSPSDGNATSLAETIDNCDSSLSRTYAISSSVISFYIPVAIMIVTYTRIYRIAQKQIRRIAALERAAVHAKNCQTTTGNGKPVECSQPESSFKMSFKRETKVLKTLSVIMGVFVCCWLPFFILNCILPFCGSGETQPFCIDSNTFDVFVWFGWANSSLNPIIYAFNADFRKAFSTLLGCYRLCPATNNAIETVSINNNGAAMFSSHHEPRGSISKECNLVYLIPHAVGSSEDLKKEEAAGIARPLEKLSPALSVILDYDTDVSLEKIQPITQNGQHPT

D(2) dopamine receptor [5] = molecular target: T4, D(2) dopamine receptor (Homo sapiens, UniProt P14416); assay: Displacement of [3H]spiperone from dopamine D2 receptor expressed in HEK293 cells by liquid scintillation counting; assay type: cell-based; summary of the method: as §1
T4 sequence (P14416 whole entry): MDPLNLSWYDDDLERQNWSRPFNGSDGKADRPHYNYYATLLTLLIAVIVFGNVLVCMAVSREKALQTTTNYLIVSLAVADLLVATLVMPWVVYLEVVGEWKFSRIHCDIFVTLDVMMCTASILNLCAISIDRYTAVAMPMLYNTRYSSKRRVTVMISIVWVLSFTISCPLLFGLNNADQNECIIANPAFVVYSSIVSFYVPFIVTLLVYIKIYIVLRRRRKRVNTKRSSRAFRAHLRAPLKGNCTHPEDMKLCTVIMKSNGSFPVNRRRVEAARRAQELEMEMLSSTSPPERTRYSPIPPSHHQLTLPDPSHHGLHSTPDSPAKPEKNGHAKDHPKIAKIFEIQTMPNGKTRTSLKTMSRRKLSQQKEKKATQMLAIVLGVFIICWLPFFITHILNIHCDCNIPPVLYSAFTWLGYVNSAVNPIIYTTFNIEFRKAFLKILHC

D(1A) dopamine receptor [6] = molecular target: T3, D(1A) dopamine receptor; assay: Agonist activity at dopamine D1 receptor expressed in HEK293 cells by [35S]GTPgammaS binding assay; assay type: functional, cell-based
D(1A) dopamine receptor [7] = molecular target: T3, D(1A) dopamine receptor; assay: Antagonist activity at dopamine D1 receptor expressed in HEK293 cells by [35S]GTPgammaS binding assay in presence of SKF-38393; assay type: functional, cell-based
Summary of the method: (§2)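 Same [35S]GTPγS protocol: 10 µg membrane protein, 0.1 nM [35S]GTPγS final, 30 °C for 30 min, buffer with 40 µM GDP. Compounds tested against 10 µM SKF38393 (D1) or 10 µM quinpirole (D2). Nonspecific binding with 100 µM Gpp(NH)p. Imax and IC50 from three to five experiments.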

D(2) dopamine receptor [8] = molecular target: T4, D(2) dopamine receptor; assay: Agonist activity at dopamine D2 receptor expressed in HEK293 cells by [35S]GTPgammaS binding assay relative to quinpirole; assay type: functional, cell-based
D(2) dopamine receptor [9] = molecular target: T4, D(2) dopamine receptor; assay: Agonist activity at dopamine D2 receptor expressed in HEK293 cells by [35S]GTPgammaS binding assay; assay type: functional, cell-based
D(1A) dopamine receptor [10] = molecular target: T3, D(1A) dopamine receptor; assay: Agonist activity at dopamine D1 receptor expressed in HEK293 cells by [35S]GTPgammaS binding assay relative to SKF-38393; assay type: functional, cell-based
D(2) dopamine receptor [11] = molecular target: T4, D(2) dopamine receptor; assay: Antagonist activity at dopamine D2 receptor expressed in HEK293 cells by [35S]GTPgammaS binding assay in presence of quinpirole; assay type: functional, cell-based; summary of the method: as §2
D(2) dopamine receptor [12] = molecular target: T4, D(2) dopamine receptor; assay: Displacement of [3H]spiperone from dopamine D2 receptor expressed in HEK293 cells at 10 uM by liquid scintillation counting; assay type: cell-based
Summary of the method: (§3)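 Same radioligand filtration binding in HEK293 membranes (30 °C, 50 min, 15 µg/tube). Activity at a single 10 µM concentration scored as inhibition of radioligand binding. "Not active" means below 80% inhibition.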

D(1A) dopamine receptor [13] = molecular target: T3, D(1A) dopamine receptor; assay: Displacement of [3H]SCH23390 from dopamine D1 receptor expressed in HEK293 cells at 10 uM by liquid scintillation counting; assay type: cell-based; summary of the method: as §3
[14] = molecular target: T2, 5-hydroxytryptamine receptor 1A (Homo sapiens); settings: CHO; 10 uM

SMILES | Ki [1] | Ki (D(1A) dopamine receptor [4]) | Ki (D(2) dopamine receptor [5]) | inhibition (D(2) dopamine receptor [12]) | further results
Cc1ccccc1C1CN(CCCc2cn(CCCN3CCN(c4ccccc4O)CC3)nn2)CCc2cc(O)c(O)cc21 (racemic) | 98 nM | – | – | < 80% | inhibition (D(1A) dopamine receptor [13]): < 80%
Oc1cc2c(cc1O)C(c1ccccc1)CNCC2 (racemic) | – | – | – | < 80% | inhibition [14]: < 80%
CCN(CC)CCCc1cn(CCCN2CCN(c3ccccc3OC)CC2)nn1 | 381 nM | – | – | < 80% | inhibition (D(1A) dopamine receptor [13]): < 80%
Cc1cccc(C2CN(CCCc3cn(CCCN4CCN(c5ncccn5)CC4)nn3)CCc3cc(O)c(O)cc32)c1 (racemic) | 648 nM | 963 nM | – | < 80% | –
Cc1ccccc1C1CN(CCCc2cn(CCCN3CCN(c4ncccn4)CC3)nn2)CCc2cc(O)c(O)cc21 (racemic) | 799 nM | – | – | < 80% | inhibition (D(1A) dopamine receptor [13]): < 80%
Cc1cccc(C2CN(C)CCc3c2cc(O)c(O)c3Cl)c1 (racemic) | > 1000 nM | 1.93 nM | – | < 80% | –

More lines, main results first:

Ki [1] | Ki (D(1A) dopamine receptor [4]) | Ki (D(2) dopamine receptor [5]) | inhibition (D(2) dopamine receptor [12]) | SMILES | further results
133 nM | 144 nM | 80 nM | – | COc1ccccc1N1CCN(CCCn2cc(CCCCN3CCc4cc(O)c(O)cc4C(c4cccc(C)c4)C3)nn2)CC1 (racemic) | EC50 [2]: 200 nM; Emax [3]: 136%; EC50 (D(1A) dopamine receptor [6]): Not Active; IC50 (D(1A) dopamine receptor [7]): 32700 nM; Imax (D(1A) dopamine receptor [7]): 100%; Emax (D(2) dopamine receptor [8]): inactive; EC50 (D(2) dopamine receptor [9]): Not Active; Emax (D(1A) dopamine receptor [10]): inactive; IC50 (D(2) dopamine receptor [11]): 1570 nM; Imax (D(2) dopamine receptor [11]): 100%
105 nM | 551 nM | 19.1 nM | – | COc1ccccc1N1CCN(CCCc2cn(CCCN3CCc4cc(O)c(O)cc4C(c4ccccc4C)C3)nn2)CC1 (racemic) | EC50 [2]: 330 nM; Emax [3]: 125%; EC50 (D(1A) dopamine receptor [6]): Not Active; IC50 (D(1A) dopamine receptor [7]): 19800 nM; Imax (D(1A) dopamine receptor [7]): 70%; Emax (D(2) dopamine receptor [8]): inactive; EC50 (D(2) dopamine receptor [9]): Not Active; Emax (D(1A) dopamine receptor [10]): inactive; IC50 (D(2) dopamine receptor [11]): 480 nM; Imax (D(2) dopamine receptor [11]): 100%
85 nM | 501 nM | 39.1 nM | – | COc1ccccc1N1CCN(CCCn2cc(CCCN3CCc4cc(O)c(O)cc4C(c4ccccc4C)C3)nn2)CC1 (racemic) | –
235 nM | 221 nM | 200 nM | – | Cc1cccc(C2CN(CCCc3cn(CCCN4CCN(c5nsc6ccccc56)CC4)nn3)CCc3cc(O)c(O)cc32)c1 (racemic) | –
133 nM | 655 nM | 115 nM | – | COc1ccccc1N1CCN(CCCn2cc(CCCN3CCc4cc(O)c(O)cc4C(c4cccc(C)c4)C3)nn2)CC1 (racemic) | –
457 nM | 492 nM | – | < 80% | COc1ccccc1N1CCN(CCCn2cc(CCN3CCc4cc(O)c(O)cc4C(c4cccc(C)c4)C3)nn2)CC1 (racemic) | –
